Measured values collected from several papers.
Lines come from different studies, so protocols differ.
OPRK1: Kappa-type opioid receptor (OPRK1, Cavia porcellus, UniProt P41144)
ADRA1A: Alpha-1A adrenergic receptor (ADRA1A, Homo sapiens, UniProt P35348)

With `Cc1cccc(C)c1C[C@H](NC(=O)[C@@H](CCCNC(=N)N)NC(=O)[C@@H](N)Cc1c(C)cc(O)cc1C)C(=O)N[C@@H](CCCCN)C(N)=O` the Ki was 0.0047 µM (OPRK1; ligand displacement; radioligand; cell membranes).
For `N=C(N)NCCC[C@H]1NC(=O)[C@H](Cc2ccc(O)cc2)NC(=O)[C@H](CCCCN)NC(=O)[C@H](Cc2ccccc2)NC1=O`, the Ki was 0.0674 µM (OPRK1; ligand displacement; radioligand; cell membranes).
The EC50 of `CC[C@H](C)[C@H](NC(=O)[C@H](CO)NC(=O)[C@H](CC(=O)O)NC(=O)[C@H](CC(C)C)NC(=O)[C@@H](NC(=O)[C@H](CCCCN)NC(=O)[C@H](CC(N)=O)NC(=O)[C@@H](NC(=O)[C@H](CC(=O)O)NC(=O)[C@H](CO)NC(=O)[C@@H](NC(=O)[C@H](Cc1ccccc1)NC(=O)[C@H](CO)NC(=O)CNC(=O)[C@H](CC(=O)O)NC(=O)[C@@H](NC(=O)[C@@H](N)Cc1c[nH]cn1)C(C)C)[C@@H](C)O)C(C)C)C(C)C)C(=O)N[C@@H](C)C(=O)N[C@@H](C)C(=O)N[C@@H](CCCCN)C(=O)N[C@@H](CCC(=O)O)C(=O)N[C@@H](Cc1ccc(O)cc1)C(=O)N[C@@H](CC(C)C)C(=O)N[C@@H](CCC(N)=O)C(=O)N[C@@H](Cc1c[nH]c2ccccc12)C(=O)N[C@H](C(=O)N[C@@H](CCSC)C(=O)N[C@@H](CC(N)=O)C(=O)N[C@@H](CO)C(=O)N[C@@H](CCCCN)C(=O)N[C@@H](C)C(=O)N[C@@H](CO)C(=O)NCC(=O)O)C(C)C` is reported as greater than 1 µM (Glucagon-like peptide 2 receptor (GLP2R, Homo sapiens, UniProt O95838); reporter gene; agonist; luciferase).
With `Nc1ncnc2c1ncn2[C@@H]1O[C@H](COP(=O)(O)OP(=O)(O)NP(=O)(O)O)[C@@H](O)[C@H]1O` the Ki was 25000 µM (lptB (Escherichia coli, UniProt P0A9V1); ATPase activity; inhibitor).
`Cc1cc(O)cc(C)c1C[C@H](N)C(=O)N[C@H](CCCNC(=N)N)C(=O)N[C@@H](Cc1c[nH]c2ccccc12)C(=O)N[C@@H](CCCCN)C(N)=O` has a Ki of 0.0165 µM (OPRK1; ligand displacement; radioligand; cell membranes).
The Ki of `CC(C)C[C@H](NC(=O)[C@H](CCCCN)NC(=O)[C@@H]1CCCN1C(=O)[C@@H](N)CCCNC(=N)N)C(=O)N[C@@H](CCCCN)C(=O)O` is reported as greater than 10 µM (ADRA1A; cell-free assay; radioligand).
`CCCC[C@@H](NC(=O)[C@@H](N)Cc1ccc(O)cc1)C(=O)NCC(=O)N[C@@H](Cc1ccc(F)cc1)C(=O)N(C)CCC[C@@]1(c2ccc(F)cc2)OCc2cc(C#N)ccc21` gave a Ki of 6.6 µM (ADRA1A; ligand displacement; radioligand).
The Kd of `C[C@H]1CC[C@@]2(OC1)O[C@H]1C[C@H]3[C@@H]4CC[C@@H]5C[C@@H](O[C@@H]6O[C@H](CO)[C@H](O)[C@H](O)[C@H]6O[C@@H]6O[C@H](CO)[C@@H](O)[C@H](O)[C@H]6O)CC[C@]5(C)[C@H]4CC[C@]3(C)[C@H]1[C@@H]2C` is reported as 61.7 µM (Angiotensin-converting enzyme 2 (ACE2, Homo sapiens, UniProt Q9BYF1); binding).
With `Cc1cc(O)cc(C)c1C[C@H](C)C(=O)N[C@@H]1C/C=C/CC[C@@H](C(N)=O)NC(=O)[C@H](Cc2ccccc2)NC(=O)[C@H](Cc2ccccc2)NC1=O` the Ki was 0.635 µM (OPRK1; ligand displacement; radioligand; cell membranes).
